According to ChEMBL document CHEMBL5321249, “Appraisal of Fungus-Derived Xanthoquinodins as Broad-Spectrum Anti-Infectives Targeting Phylogenetically Diverse Human Pathogens” (J Nat Prod, 2023):

What was measured:
[1] = test system: Cryptosporidium parvum; assay: Antiparasitic activity against Nanoluciferase-tagged Cryptosporidium parvum infected in human HCT-8 cells assessed as inhibition of parasite growth incubated for 48 hrs by NanoGlo luciferase reagent based assay; format: functional, organism-based; conditions: HCT-8, 48 h
How it was run: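 HCT-8 cells grown 48 h to 50–75% confluence; calf-propagated oocysts activated 15 min in 10% bleach at room temperature, DPBS-washed, 5 × 10^3 per well in RPMI-1640 with 10% heat-inactivated FBS and penicillin-streptomycin plus graded compound, 48 h at 37 °C, 5% CO2. Lysed monolayers read with Nano-Glo; growth relative to infected untreated wells, no-parasite background; variable-slope sigmoidal EC50.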

[2] = test system: Mycoplasma genitalium; assay: Antibacterial activity against Mycoplasma genitalium G37 assessed as bacterial growth inhibition incubated for 6 to 7 days by microbroth dilution assay; format: functional, organism-based; conditions: Mycoplasmoides genitalium
How it was run: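 M. genitalium G37 from frozen stock grown 2 days in SP-4 broth at 37 °C, 5% CO2, to log phase; 0.45 μm-filtered, diluted 1:200 in SP-4 with 7.5% FBS, ~10^4 CFU per well with 2-fold serial compound dilutions in triplicate.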

[3] = Cytotoxicity against human HepG2 cells incubated for 48 hrs by MTS based assay; format: toxicity, cell-based
[4] = test system: Plasmodium falciparum; assay: Antimalarial activity against asynchronous Plasmodium falciparum Dd2 infected in human A+ erythrocytes incubated for 72 hrs by SYBR Green I dye based assay; format: functional, organism-based; conditions: Dd2, Erythrocyte
[5] = test system: Trichomonas vaginalis; assay: Antiparasitic activity against Trichomonas vaginalis Donne PRA-98 incubated for 17 hrs by glutaraldehyde/propidium iodide/acridine orange staining based high-content imaging analysis; format: functional, organism-based; conditions: Donne PRA-98, 17 h
[6] = Selectivity index, ratio of EC50 for cytotoxicity against human HepG2 cells to EC50 for antimalarial activity against asynchronous Plasmodium falciparum Dd2 infected in human A+ erythrocytes; format: toxicity, cell-based; conditions: read-out: Ratio EC50
How it was run: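 SI is HepG2 EC50 over P. falciparum Dd2 EC50. Asynchronous-stage parasites were assayed by SYBR Green I fluorescence with chloroquine-treated and untreated controls, and EC50 came from dose–response fits. HepG2 cytotoxicity used an MTS absorbance assay in triplicate up to 25 μM, with a 5% Triton X-100 zero-viability control and a no-treatment control.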

[7] = Selectivity index, ratio of EC50 for cytotoxicity against human HepG2 cells to EC50 for antiparasitic activity against Nanoluciferase-tagged Cryptosporidium parvum infected in human HCT-8 cells assessed as inhibition of parasite growth; format: toxicity, cell-based; conditions: read-out: Ratio EC50
How it was run: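 For the parasite, 5 × 10^3 bleach-activated Nanoluciferase-tagged oocysts per well infected HCT-8 monolayers at 50–75% confluence in RPMI-1640 with 10% FBS. They were incubated 48 h at 37 °C, 5% CO2, then lysed for luminescence. Growth was expressed as percent of infected untreated wells and fitted by variable-slope sigmoidal dose–response.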

[8] = Selectivity index, ratio of EC50 for cytotoxicity against human HepG2 cells to EC50 for antibacterial activity against Mycoplasma genitalium G37; format: cell-based; conditions: read-out: Ratio EC50
How it was run: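 SI is HepG2 EC50 over M. genitalium G37 EC50. G37 (~10^4 CFU/well) was grown in SP-4 broth with 7.5% FBS against 2-fold serial dilutions in triplicate for 6–7 days at 37 °C, 5% CO2. Genomes were quantified by 16S rRNA qPCR against untreated wells. HepG2 cytotoxicity used an MTS assay in triplicate, maximum 25 μM, with Triton X-100-lysed and untreated controls.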

[9] = Selectivity index, ratio of EC50 for cytotoxicity against human HepG2 cells to EC50 for antiparasitic activity against Trichomonas vaginalis Donne PRA-98; format: toxicity, cell-based; conditions: read-out: Ratio EC50
How it was run: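 Trichomonads (4 × 10^4 per well) under microaerophilic conditions were treated with compound at no more than 0.5% DMSO for 17 h. Cells were then fixed with glutaraldehyde, propidium iodide and acridine orange, shaken, incubated 3 h at 37 °C, and counted by high-content imaging.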

SMILES | EC50 [4] | EC50 [5] | EC50 [1] | EC50 [2] | EC50 at 48 h [3] | selectivity ratio [6] | selectivity ratio [7] | selectivity ratio [8] | selectivity ratio [9]
CCOc1ccc2cc(-c3nn(CC4CCN(C)CC4)c4ncnc(N)c34)ccc2c1 |  |  | 1.1 µM |  |  |  |  |  | 
Cc1ncc([N+](=O)[O-])n1CCO [METRONIDAZOLE] |  | 3.5 µM |  |  |  |  |  |  | 
Cc1cc(O)c2c(c1)[C@@H]([C@@H]1c3cc(C)cc(O)c3C(=O)c3c(O)cc(O)cc31)c1cc(O)cc(O)c1C2=O (relative stereo) | 1.12 µM | > 10 µM | > 2.4 µM | > 10 µM | 10.2 µM | 9.1 |  |  | 
COC(=O)[C@]1([C@@H]2CCC(=O)O2)CC(=O)c2c(cc3c(c2O)[C@@H]2C=C[C@@]4(C3)C(=O)c3cc(C)cc(O)c3C(=O)[C@]4(O)C2=O)O1 | > 5 µM | > 10 µM | > 6 µM | > 10 µM | > 25 µM |  |  |  | 
COC(=O)[C@]12Oc3c(c(O)cc4c3[C@@H]3C=C[C@@]5(C4)C(=O)c4cc(C)cc(O)c4C(=O)[C@]5(O)C3=O)C(=O)C1=C(O)CC[C@@H]2O | > 5 µM | > 10 µM | > 10 µM | > 10 µM | > 25 µM |  |  |  | 
COC(=O)[C@]12Oc3cc4c(c(O)c3C(=O)C1=C(O)CC[C@@H]2O)[C@@H]1C=C[C@@]2(C4)C(=O)c3cc(C)cc(O)c3C(O)=C2C1=O [XANTHOQUINODIN A2] | 0.5 µM | 6.8 µM | 3.5 µM | 0.12 µM | > 25 µM | > 50 | > 7.1 | > 125 | > 3.7
CC[C@H]1OC(=O)[C@H](C)[C@@H](O[C@H]2C[C@@](C)(OC)[C@@H](O)[C@H](C)O2)[C@H](C)[C@@H](O[C@@H]2O[C@H](C)C[C@H](N(C)C)[C@H]2O)[C@](C)(O)C[C@@H](C)CN(C)[C@H](C)[C@@H](O)[C@]1(C)O [AZITHROMYCIN] |  |  |  | 0.0005 µM |  |  |  |  | 
COC(=O)[C@@]12Oc3cc4c(c(O)c3C(=O)C1=C(O)CC[C@@H]2O)[C@@H]1C=C[C@@]2(C4)C(=O)c3cc(C)cc(O)c3C(O)=C2C1=O [XANTHOQUINODIN A1] | 0.29 µM | 3.9 µM | 5.2 µM | 0.13 µM | > 25 µM | > 86 | > 4.8 | > 62.5 | > 6.4

The next lines start with results.

EC50 [4] | EC50 [5] | SMILES | EC50 [1] | EC50 [2] | EC50 at 48 h [3] | selectivity ratio [6] | selectivity ratio [7] | selectivity ratio [8] | selectivity ratio [9]
> 5 µM | > 10 µM | COC(=O)[C@]1([C@@H](O)CCC(=O)O)CC(=O)c2c(cc3c(c2O)[C@@H]2C=C[C@@]4(C3)C(=O)c3cc(C)cc(O)c3C(O)=C4C2=O)O1 | > 10 µM | > 10 µM | > 25 µM |  |  |  | 
> 5 µM | > 10 µM | COC(=O)[C@]1([C@@H]2CCC(=O)O2)CC(=O)c2c(O)cc(C)cc2O1 | > 40 µM | > 10 µM | > 25 µM |  |  |  | 
> 5 µM | > 10 µM | COC(=O)[C@@]12Oc3cc4c(c(O)c3C(=O)C1=C(O)CC[C@@H]2O)[C@@H]1C=C[C@@]2(C4)C(=O)c3cc(C)cc(O)c3C(=O)[C@]2(O)C1=O | > 10 µM | > 10 µM | > 25 µM |  |  |  | 
> 5 µM | > 10 µM | COC(=O)[C@]1([C@@H]2CCC(=O)O2)CC(=O)c2c(cc3c(c2O)[C@@H]2C=C[C@@]4(C3)C(=O)c3cc(C)cc(O)c3C(O)=C4C2=O)O1 [XANTHOQUINODIN A3] |  |  | > 25 µM |  |  |  | 
> 5 µM | > 10 µM | COC(=O)[C@]1([C@@H](O)CCC(=O)O)CC(=O)c2c(cc3c(c2O)[C@@H]2C=C[C@@]4(C3)C(=O)c3cc(C)cc(O)c3C(=O)[C@]4(O)C2=O)O1 | > 10 µM | > 10 µM | > 25 µM |  |  |  | 
1.65 µM | > 10 µM | Cc1cc(O)c2c(c1)[C@@H]([C@H]1c3cc(C)cc(O)c3C(=O)c3c(O)cc(O)cc31)c1cc(O)cc(O)c1C2=O | > 7.2 µM | > 10 µM | 13.8 µM | 8.6 |  |  | 
> 5 µM | > 10 µM | COC(=O)[C@@]12Oc3cc4c(c(O)c3C(=O)[C@]1(O)C(=O)CC[C@@H]2O)[C@@H]1C=C[C@@]2(C4)C(=O)c3cc(C)cc(O)c3C(=O)[C@]2(O)C1=O | > 10 µM | > 10 µM | > 25 µM |  |  |  | 
